Experimental data pooled from the literature.
Each line is one published result; the experiments were not run side by side.
Target: Dual specificity protein kinase CLK1 (CLK1, Homo sapiens, UniProt P49759)

CC(C)(C)c1cc(C=C(C#N)C#N)cc(Br)c1O
remaining activity (enzyme activity, inhibitor; 0.5 µM): 112%

C#Cc1n[nH]c2c(-c3cn([C@@H](C)c4ccccn4)c(=O)[nH]c3=O)cc(F)cc12
inhibition (enzyme activity, inhibitor; 0.1 µM): 4.1%

Cn1cc(-c2cc(F)cc(N3CCn4c(cc5c4CCCC5)C3=O)c2CO)cc(Nc2ccc(N3CCN(C4COC4)CC3)cn2)c1=O
inhibition (enzyme activity, inhibitor; 0.1 µM): 11%

Cn1cncc1[C@@](O)(COc1ccc(C#N)cc1-c1ccc(OC(F)(F)F)cc1)c1ccc(C#N)cc1
remaining binding (cell-free assay, competition with immobilised ligand; 1 µM): 100%

O=c1[nH]c2ccccc2n1C1CCN(Cc2ccc(-c3[nH]c4cc5ncnc5cc4nc3-c3ccccc3)cc2)CC1
remaining signal (cell-free assay; 0.5 µM): 109%

Nc1ncc(-c2nc(N3CCOCC3)nc(N3CCOCC3)n2)c(C(F)F)n1
remaining binding (binding, competition with immobilised ligand; 10 µM): 58%

COc1ncccc1-c1cnn2ccc(N3CCN(C(=O)OC(C)C)CC3)nc12
remaining binding (binding, competition with immobilised ligand; 1 µM): 81%

COc1cc(Nc2ncc(F)c(Nc3ccc4c(n3)NC(=O)C(C)(C)O4)n2)cc(OC)c1OC
inhibition (binding, competition with immobilised ligand; 10 µM): 92%

Cc1nn(C)cc1-c1nc2c(N3CCN(Cc4ccc(Cl)cc4)CC3)c(Cl)cnc2[nH]1
remaining binding (binding, competition with immobilised ligand; 1 µM): 63%
